Measured values: ChEMBL document CHEMBL4673268, “The optimization of a novel selective antagonist for human M muscarinic acetylcholine receptor” (Bioorg Med Chem Lett, 2020)
Active and inactive are the calls of the source. The calls are words filed in the database; no cut-off is given here.

Legend:
[1] = molecular target: T1, Muscarinic acetylcholine receptor M4 (Homo sapiens, UniProt P08173); test: Displacement of [3H]-NMS from muscarinic M4 receptor (unknown origin) expressed in CHO-K1 cell membranes assessed as inhibition constant by radioligand competition analysis; parameters: species or system Cell membrane
T1 sequence (P08173 whole entry): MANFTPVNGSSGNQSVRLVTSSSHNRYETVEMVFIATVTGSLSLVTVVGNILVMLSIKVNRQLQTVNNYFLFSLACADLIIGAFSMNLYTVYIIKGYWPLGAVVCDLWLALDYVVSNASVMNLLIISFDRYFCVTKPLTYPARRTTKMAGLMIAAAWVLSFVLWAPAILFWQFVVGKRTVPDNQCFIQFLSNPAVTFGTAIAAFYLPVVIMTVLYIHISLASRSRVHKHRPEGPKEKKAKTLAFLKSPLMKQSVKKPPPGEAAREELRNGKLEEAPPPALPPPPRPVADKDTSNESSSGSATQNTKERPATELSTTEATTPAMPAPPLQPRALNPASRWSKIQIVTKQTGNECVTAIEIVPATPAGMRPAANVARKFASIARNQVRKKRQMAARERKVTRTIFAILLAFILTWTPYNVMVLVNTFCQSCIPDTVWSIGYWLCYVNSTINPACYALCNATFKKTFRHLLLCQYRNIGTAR
Summary of the method: (§1)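 Inhibition constants came from radioligand competition binding. Acetylcholine and atropine were included as positive controls for competitive binding. Values are given as mean ± SEM.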

[2] = molecular target: Muscarinic acetylcholine receptor M3 (Homo sapiens, UniProt P20309); test: Displacement of [3H]-NMS from muscarinic M3 receptor (unknown origin) expressed in CHO-K1 cell membranes assessed as inhibition constant by radioligand competition analysis; parameters: species or system Cell membrane; summary of the method: as §1
Sequence of Muscarinic acetylcholine receptor M3 (P20309 whole entry): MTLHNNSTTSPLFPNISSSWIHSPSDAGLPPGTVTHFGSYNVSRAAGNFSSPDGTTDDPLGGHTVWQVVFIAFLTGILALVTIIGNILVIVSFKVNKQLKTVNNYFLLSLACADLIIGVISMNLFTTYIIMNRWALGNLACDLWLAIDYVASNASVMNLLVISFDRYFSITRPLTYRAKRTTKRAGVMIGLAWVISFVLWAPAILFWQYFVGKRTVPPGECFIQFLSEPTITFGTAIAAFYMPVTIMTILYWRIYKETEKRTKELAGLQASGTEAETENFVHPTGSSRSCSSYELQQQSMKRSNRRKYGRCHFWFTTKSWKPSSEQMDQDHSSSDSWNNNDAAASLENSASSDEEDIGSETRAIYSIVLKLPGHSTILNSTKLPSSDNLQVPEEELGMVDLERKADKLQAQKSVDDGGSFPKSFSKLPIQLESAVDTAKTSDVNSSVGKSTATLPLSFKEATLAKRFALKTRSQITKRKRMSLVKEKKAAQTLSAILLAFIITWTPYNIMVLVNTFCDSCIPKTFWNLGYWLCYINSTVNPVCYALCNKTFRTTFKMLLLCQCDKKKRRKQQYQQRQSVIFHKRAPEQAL

[3] = molecular target: T2, Muscarinic acetylcholine receptor M1 (Homo sapiens, UniProt P11229); test: Displacement of [3H]-NMS from muscarinic M1 receptor (unknown origin) expressed in CHO-K1 cell membranes assessed as inhibition constant by radioligand competition analysis; parameters: species or system Cell membrane; summary of the method: as §1
T2 sequence (P11229 whole entry): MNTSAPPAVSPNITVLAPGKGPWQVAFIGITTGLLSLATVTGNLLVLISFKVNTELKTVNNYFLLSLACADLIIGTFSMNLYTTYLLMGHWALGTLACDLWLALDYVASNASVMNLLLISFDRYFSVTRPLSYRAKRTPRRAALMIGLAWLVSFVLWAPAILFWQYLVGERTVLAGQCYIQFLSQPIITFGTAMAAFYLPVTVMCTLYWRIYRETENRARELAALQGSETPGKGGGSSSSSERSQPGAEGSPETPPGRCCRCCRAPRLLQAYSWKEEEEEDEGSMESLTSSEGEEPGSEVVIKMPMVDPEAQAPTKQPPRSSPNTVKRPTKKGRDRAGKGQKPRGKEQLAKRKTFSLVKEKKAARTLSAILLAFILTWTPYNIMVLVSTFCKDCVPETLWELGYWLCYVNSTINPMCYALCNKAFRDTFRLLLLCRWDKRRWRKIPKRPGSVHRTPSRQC

[4] = molecular target: T3, Muscarinic acetylcholine receptor M2 (Homo sapiens, UniProt P08172); test: Displacement of [3H]-NMS from muscarinic M2 receptor (unknown origin) expressed in CHO-K1 cell membranes assessed as inhibition constant by radioligand competition analysis; parameters: species or system Cell membrane
T3 sequence (P08172 whole entry): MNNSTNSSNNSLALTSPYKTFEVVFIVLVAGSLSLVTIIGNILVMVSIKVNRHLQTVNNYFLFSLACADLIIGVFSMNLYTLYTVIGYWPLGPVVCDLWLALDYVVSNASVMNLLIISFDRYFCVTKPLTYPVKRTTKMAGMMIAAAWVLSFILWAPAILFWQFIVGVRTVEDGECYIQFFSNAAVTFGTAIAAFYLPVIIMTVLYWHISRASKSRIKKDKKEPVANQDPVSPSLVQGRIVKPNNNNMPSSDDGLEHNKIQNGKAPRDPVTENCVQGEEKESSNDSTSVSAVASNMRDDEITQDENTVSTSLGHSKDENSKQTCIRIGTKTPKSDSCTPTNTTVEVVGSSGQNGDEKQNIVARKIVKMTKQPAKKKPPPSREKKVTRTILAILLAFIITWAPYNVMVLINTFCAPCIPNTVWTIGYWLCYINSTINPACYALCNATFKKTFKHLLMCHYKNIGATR

[5] = molecular target: T3, Muscarinic acetylcholine receptor M2; test: Antagonist activity at human muscarinic M2 receptor expressed in CHO cells co-expressing Galpha15 assessed as inhibition of acetylcholine-induced calcium mobilization relative to acetylcholine; format: functional, cell-based
[6] = molecular target: T4, Muscarinic acetylcholine receptor M2 (Homo sapiens) (UniProt P08172); test: Antagonist activity at muscarinic M2 receptor (unknown origin) at 100 uM by acetylcholine titration assay; conditions: filed as antagonist
T4 sequence (whole entry): T3 sequence (P08172 whole entry)
Summary of the method: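 Acetylcholine titration curves were run in a radioligand binding format, without and with test ligand at 100 μM. A rightward shift of the ACh curve was taken to indicate negative allosteric modulation, and no shift to indicate orthosteric antagonism.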

SMILES | Ki [1] | Ki [2] | Ki [3] | Ki [4] | IC50 [5] | Activity [6]
O=C(CCN1CCCc2ccccc21)NC1CCCCC1 | 0.158 µM | 1.74 µM | 0.229 µM | – | – | –
O=C(CCN1CCCc2ccccc21)N1CCC(O)CC1 | 17 µM | 33.1 µM | 23.4 µM | 13.2 µM | 15.1 µM | –
CC1Cc2ccccc2N1CC(=O)N1CCCCC1 (centres undefined) | > 100 µM | > 100 µM | – | > 100 µM | > 100 µM | Active
O=C(CCN1CCCc2ccccc21)NCc1ccco1 | 4.37 µM | 12 µM | 2.63 µM | 1.23 µM | 1.12 µM | –
Cn1ccc(NC(=O)CCN2CCCc3ccccc32)n1 | 8.71 µM | 25.7 µM | 7.59 µM | 3.31 µM | 0.977 µM | –
CC(C)(C)OC(=O)N1CCN(CC(=O)n2c3ccccc3c3ccccc32)CC1 | 25.7 µM | 21.9 µM | 12.9 µM | 22.9 µM | 18.6 µM | –
O=C(CCN1CCCc2ccccc21)N1CCCC1CO (centres undefined) | 11.7 µM | 32.4 µM | 14.1 µM | 5.13 µM | 19.1 µM | –
O=C(CCN1CCCc2ccccc21)N1CCCC(O)C1 (centres undefined) | 18.6 µM | 53.7 µM | 33.1 µM | 6.17 µM | 29.5 µM | –
O=C(CCN1CCCc2ccccc21)Nc1cccc2ccccc12 | 4.07 µM | 26.3 µM | 9.33 µM | 0.912 µM | 0.339 µM | –
CC1CCCC(C)N1C(=O)CCN1CCCc2ccccc21 (centres undefined) | 17.8 µM | 55 µM | 27.5 µM | – | – | –
O=C(CCN1CCCc2ccccc21)Nc1ccc(Cl)cc1 | 10.7 µM | 10.7 µM | 5.62 µM | 3.31 µM | 1.41 µM | –
C[C@@H]1CCC[C@H](C)N1C(=O)CCN1CCCc2ccccc21 | 1.12 µM | 3.55 µM | 1.15 µM | – | – | –
CC1Cc2ccccc2N1CC(=O)N1CCCC1 (centres undefined) | 74.1 µM | 79.4 µM | 100 µM | 21.4 µM | > 100 µM | Active
CC1CCN(C(=O)CCN2CCCc3ccccc32)CC1 | 0.288 µM | 0.977 µM | 0.302 µM | – | – | –
O=C(CCN1CCCc2ccccc21)Nc1ccccc1 | 0.214 µM | 0.776 µM | 0.263 µM | – | – | –
O=C(CCN1CCCc2ccccc21)NCc1cccc(F)c1 | 6.46 µM | 12.9 µM | 2.04 µM | – | – | –
O=C(CN1CCCc2cnccc21)N1CCCC1 | > 100 µM | 85.1 µM | 93.3 µM | 43.7 µM | > 100 µM | –
Cn1ccc2c(NC(=O)CCN3CCCc4ccccc43)cccc21 | 12 µM | > 100 µM | 5.01 µM | 2.29 µM | 0.427 µM | –
O=C(CCN1CCCc2ccccc21)NCc1cccs1 | 2.14 µM | 7.24 µM | 0.646 µM | 0.646 µM | 1.02 µM | –
CC1CCCCN1C(=O)CCN1CCCc2ccccc21 (centres undefined) | 5.25 µM | 8.51 µM | 6.31 µM | 3.24 µM | 3.16 µM | –
COC1CN(C(=O)CCN2CCCc3ccccc32)C1 | 15.8 µM | 32.4 µM | 17.4 µM | 3.55 µM | 20.4 µM | –
O=C(CCN1CCCc2ccccc21)N1CCCC1 | 1.58 µM | 2.88 µM | 1.05 µM | 0.288 µM | 1.82 µM | –

SMILES | Ki [1] | Ki [2] | Ki [3] | Ki [4] | IC50 [5] | Activity [6]
O=C(CN1CCCc2cnccc21)N1CCCCC1 | 58.9 µM | 60.3 µM | > 100 µM | 40.7 µM | > 100 µM | –
O=C(CN1CCc2ccc(Br)cc21)N1CCCCC1 | > 100 µM | > 100 µM | > 100 µM | > 100 µM | > 100 µM | –
O=C(CCN1CCCc2ccccc21)N1CCCC(CO)C1 (centres undefined) | 1.74 µM | 5.25 µM | 1.45 µM | 0.617 µM | 0.759 µM | –
O=C(CCN1CCCc2ccccc21)Nc1cccnn1 | 14.1 µM | 29.5 µM | 14.1 µM | – | – | –
CC1CCc2ccccc2N1CC(=O)N1CCCCC1 (centres undefined) | 8.91 µM | 52.5 µM | 28.2 µM | 3.63 µM | 7.41 µM | –
O=C(CCN1CCCc2ccccc21)N1CCCCC1CO (centres undefined) | 7.24 µM | 31.6 µM | 11.5 µM | 3.63 µM | 10.7 µM | –
O=C(CCN1CCCc2ccccc21)Nc1nccs1 | 58.9 µM | > 100 µM | 1.12 µM | – | – | –
O=C(CCN1CCCc2ccccc21)Nc1ccc(O)cc1F | > 100 µM | > 100 µM | > 100 µM | 64.6 µM | > 100 µM | –
CC1CCCN(C(=O)CCN2CCCc3ccccc32)C1 (centres undefined) | 0.776 µM | 2.88 µM | 0.603 µM | 0.407 µM | 1.51 µM | –
O=C(CN1CCCc2ccccc21)N1CCCC1 | 1.38 µM | 7.41 µM | 2.88 µM | 0.389 µM | 0.617 µM | –
O=C(O)C1CCCN1C(=O)CCN1CCCc2ccccc21 (centres undefined) | 0.891 µM | 4.57 µM | 1.05 µM | 0.575 µM | 0.776 µM | –
O=C(CCN1CCCc2ccccc21)N1CCC(O)C1 (centres undefined) | 50.1 µM | > 100 µM | 51.3 µM | 16.6 µM | 70.8 µM | –
Cc1ccc2c(c1)CCCN2CC(=O)N1CCCCC1 | 21.4 µM | 66.1 µM | 17.8 µM | 18.6 µM | 24.5 µM | –
CCn1c2ccccc2c2ccc(NCC(=O)N3CCCCC3)cc21 | 91.2 µM | 44.7 µM | 43.7 µM | – | – | –
O=C(CCN1CCCc2ccccc21)NC1CCCC1 | 0.257 µM | 2.57 µM | 0.245 µM | – | – | –
CC1CCc2ccccc2N1CC(=O)N1CCCC1 (centres undefined) | 6.31 µM | > 100 µM | 44.7 µM | 2.45 µM | 4.9 µM | –
O=C(CN1CCCc2ccc(O)cc21)N1CCCCC1 | 87.1 µM | > 100 µM | > 100 µM | – | – | –
O=C(CN1CCCc2ccccc21)N1CCCCC1 | 1.23 µM | 11 µM | 2.88 µM | 0.417 µM | 0.437 µM | –
O=C(CCN1CCCc2ccccc21)N1CCC[C@H]1CO | 12.9 µM | 43.7 µM | 14.1 µM | 5.13 µM | 17.4 µM | –
O=C(CN1CCc2ccc(F)cc21)N1CCCC1 | > 100 µM | 95.5 µM | > 100 µM | 50.1 µM | 75.9 µM | –
CC1CCCCN1CC(=O)n1c2ccccc2c2ccccc21 (centres undefined) | > 100 µM | > 100 µM | > 100 µM | 95.5 µM | 52.5 µM | –
O=C(CCN1CCCc2ccccc21)N1CCC1 | 5.75 µM | 11.5 µM | 4.47 µM | 1.7 µM | 12 µM | –
